Assay results reported in ChEMBL document CHEMBL1681634, “Acyloxy nitroso compounds as nitroxyl (HNO) donors: kinetics, reactions with thiols, and vasodilation properties” (J Med Chem, 2011).
Structures can show the parent of a compound that is named as a salt. Calls of active or inactive are those of the source. No cut-off for these calls is given here.

Experiments:
Thoracic aorta [1] = experiment: Potentiation of 1-Nitrosocyclohexyl acetate induced- vasodilatory activity in Sprague-Dawley rat thoracic aorta at 1 mM; assay type: functional, tissue-based
Outline: (§1)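 Male Sprague-Dawley rat (200-250 g) thoracic aorta rings, 2-4 mm, in Krebs-Henseleit buffer at 37°C, pH 7.45, 2 g basal tension, 1 hr equilibration, 70 mM KCl viability check. Pretreated with L-NAME (100 μM) and indomethacin (5 μM), then preconstricted with phenylephrine (100 nM). Donors added cumulatively; relaxation is delta tension as percent of maximal PE constriction. Sigmoidal fits by non-linear regression give EC50.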

Rattus norvegicus [2] = species on record: Rattus norvegicus; experiment: Vasodilatory activity in rat aorta assessed as relaxation of phenylephrine-induced vasoconstriction
Thoracic aorta [3] = experiment: Vasodilatory activity in Sprague-Dawley rat thoracic aorta assessed as relaxation of phenylephrine-induced vasoconstriction at 0.01 nM to 1 uM in presence of 21% oxygen; assay type: functional, tissue-based; outline: as §1
Thoracic aorta [4] = experiment: Potentiation of MahmaNonoate induced- vasodilatory activity in Sprague-Dawley rat thoracic aorta at 1 mM; assay type: functional, tissue-based; outline: as §1
Thoracic aorta [5] = experiment: Vasodilatory activity in Sprague-Dawley rat thoracic aorta assessed as relaxation of phenylephrine-induced vasoconstriction compound treated 5 mins after 1 uM soluble guanylate cyclase inhibitor ODQ treatment; assay type: functional, tissue-based; outline: as §1
Thoracic aorta [6] = experiment: Inhibition of 1-Nitrosocyclohexyl acetate induced- vasodilatory activity in Sprague-Dawley rat thoracic aorta at 0.1 to 1 mM; assay type: functional, tissue-based; outline: as §1
Thoracic aorta [7] = experiment: Vasodilatory activity in Sprague-Dawley rat thoracic aorta assessed as relaxation of phenylephrine-induced vasoconstriction at 0.01 nM to 100 uM; assay type: functional, tissue-based; outline: as §1
Rattus norvegicus [8] = species on record: Rattus norvegicus; experiment: Vasodilatory activity in rat thoracic aorta assessed as relaxation of phenylephrine-induced vasoconstriction
Thoracic aorta [9] = experiment: Vasodilatory activity in Sprague-Dawley rat thoracic aorta assessed as relaxation of phenylephrine-induced vasoconstriction compound treated 5 mins after 200 uM NO-scavenger C-PTIO treatment; assay type: functional, tissue-based; outline: as §1
Thoracic aorta [10] = experiment: Vasodilatory activity in Sprague-Dawley rat thoracic aorta assessed as relaxation of phenylephrine-induced vasoconstriction at 0.01 nM to 1 uM in presence of 1% oxygen; assay type: functional, tissue-based; outline: as §1
Thoracic aorta [11] = experiment: Vasodilatory activity in Sprague-Dawley rat thoracic aorta assessed as relaxation of phenylephrine-induced vasoconstriction at 0.01 nM to 1 uM in presence 100 U/ml SOD at 21% oxygen; assay type: functional, tissue-based; outline: as §1
Thoracic aorta [12] = experiment: Inhibition of Angeli's salt induced- vasodilatory activity in Sprague-Dawley rat thoracic aorta at 0.1 to 1 mM; assay type: functional, tissue-based; outline: as §1
Thoracic aorta [13] = experiment: Inhibition of 1-Nitrosocyclohexyl trifluoroacetate induced- vasodilatory activity in Sprague-Dawley rat thoracic aorta at 0.1 to 1 mM; assay type: functional, tissue-based; outline: as §1
Thoracic aorta [14] = experiment: Potentiation of 1-Nitrosocyclohexyl trifluoroacetate induced- vasodilatory activity in Sprague-Dawley rat thoracic aorta at 1 mM; assay type: functional, tissue-based; outline: as §1
Thoracic aorta [15] = experiment: Potentiation of Angeli's salt induced- vasodilatory activity in Sprague-Dawley rat thoracic aorta at 1 mM; assay type: functional, tissue-based; outline: as §1
Rattus norvegicus [16] = species on record: Rattus norvegicus; experiment: Ratio of compound EC50 to Angeli's salt EC50 for vasodilatory activity in rat thoracic aorta
Rattus norvegicus [17] = species on record: Rattus norvegicus; experiment: Ratio of compound EC50 to Angeli's salt EC50 for vasodilatory activity in rat aorta

SMILES	Activity (Thoracic aorta [1])	EC50 (Rattus norvegicus [2]) [nM]	Activity (Thoracic aorta [3])	Activity (Thoracic aorta [4])	Activity (Thoracic aorta [5])	inhibition (Thoracic aorta [6])	Activity (Thoracic aorta [7])	EC50 (Rattus norvegicus [8]) [nM]	Activity (Thoracic aorta [9])	Activity (Thoracic aorta [10])	Activity (Thoracic aorta [11])	inhibition (Thoracic aorta [12])	inhibition (Thoracic aorta [13])	Activity (Thoracic aorta [14])	Activity (Thoracic aorta [15])	Ratio EC50 (Rattus norvegicus [16])	Ratio EC50 (Rattus norvegicus [17])
CC(=O)OC1(N=O)CCCCC1 [1-NITROSOCYCLOHEXYL ACETATE]	inactive	10000	Active	inactive	inactive	inactive	Dose-dependent effect	10000	inactive	Active	Active						
CNCCCCCCN(C)N(O)N=O	inactive			inactive	inactive		Dose-dependent effect		inactive								
N[C@@H](CCC(=O)N[C@@H](CS)C(=O)NCC(=O)O)C(=O)O						inactive						Active	Active				
O=NC1(OC(=O)C(F)(F)F)CCCCC1 [1-NITROSOCYCLOHEXYL TRIFLUOROACETATE]		880	Active		inactive		Dose-dependent effect	880	inactive	Active	Active	Active	Active	Active	Active	10	10
[O-][N+]([O-])=NO [ANGELI'S SALT]		82	Active		inactive		Dose-dependent effect	82	inactive	inactive	Active	Active	Active	Active	Active		
CC(=O)N[C@@H](CS)C(=O)O	inactive			inactive										Active	Active		
